Laboratory results as given in BindingDB's records for doi:10.1021/jm9009229 (University of California, 2010).
pIC50: −log10 of the molar value.

What follows are molecules tested against Cruzipain (Trypanosoma cruzi, UniProt P25779) (assay: Inhibition of Trypanosoma cruzi cruzain preincubated for 5 mins before substrate addition in presence of 0.01% Triton X-100).
Outline: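 Cruzain IC50s were measured from dose-response curves with Triton X-100 in the assay buffer at either 0.01% or 0.001%. At 0.001% Triton, some runs included pre-incubation with BSA.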

Cruzipain, sequence (P25779 whole entry): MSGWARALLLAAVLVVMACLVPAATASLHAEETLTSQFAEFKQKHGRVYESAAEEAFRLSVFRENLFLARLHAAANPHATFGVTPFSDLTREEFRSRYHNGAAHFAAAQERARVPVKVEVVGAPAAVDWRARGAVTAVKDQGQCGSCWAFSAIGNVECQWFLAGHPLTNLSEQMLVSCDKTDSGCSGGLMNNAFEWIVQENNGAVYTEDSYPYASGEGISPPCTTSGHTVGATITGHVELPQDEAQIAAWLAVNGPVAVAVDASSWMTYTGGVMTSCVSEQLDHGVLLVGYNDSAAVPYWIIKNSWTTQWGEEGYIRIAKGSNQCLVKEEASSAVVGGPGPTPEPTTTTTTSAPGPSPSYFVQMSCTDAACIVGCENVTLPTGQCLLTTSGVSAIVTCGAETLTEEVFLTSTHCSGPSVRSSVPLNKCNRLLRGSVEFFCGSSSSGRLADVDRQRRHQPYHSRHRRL

`Nc1ccccc1-c1nnc(C(=O)Nc2ccc3oc4c(c3c2)CCCC4)o1` [5-(2-Amino-phenyl)-[1,3,4]oxadiazole-2-carboxylic acid(6,7,8,9-tetrahydrodibenzofuran-2-yl)-amide] and `Nc1ccccc1-c1nnc(C(=O)Nc2cccc(N3CCCC3)c2)o1` [5-(2-Amino-phenyl)-[1,3,4]oxadiazole-2-carboxylic acid(3-pyrrolidin-1-yl-phenyl)-amide] cannot be ordered by pIC50: under 4.00 for the first, under 4.00 for the second.

`Cc1ccc(-c2cc(NC(=O)c3nnc(-c4ccccc4N)o3)[nH]n2)cc1` [5-(2-Amino-phenyl)-[1,3,4]oxadiazole-2-carboxylic acid(5-p-tolyl-2H-pyrazol-3-yl)-amide] and `COc1ccc(-c2cc(NC(=O)c3nnc(-c4ccccc4N)o3)[nH]n2)cc1` [5-(2-Amino-phenyl)-[1,3,4]oxadiazole-2-carboxylic acid[5-(4-methoxy-phenyl)-1Hpyrazol-3-yl]-amide] cannot be ordered by pIC50: under 4.00 for the first, under 4.00 for the second.

`Nc1ccccc1-c1nnc(C(=O)Nc2cc(-c3ccccc3)n[nH]2)o1` [5-(2-Amino-phenyl)-[1,3,4]oxadiazole-2-carboxylic acid(5-phenyl-2H-pyrazol-3-yl)-amide] and `Cc1cc(NC(=O)c2nnc(-c3ccccc3N)o2)[nH]n1` [5-(2-Amino-phenyl)-[1,3,4]oxadiazole-2-carboxylic acid(5-methyl-2H-pyrazol-3-yl)-amide] cannot be ordered by pIC50: under 4.00 for the first, under 4.00 for the second.

`CC(C)(C)c1cc(NC(=O)c2nnc(-c3ccccc3N)o2)[nH]n1` [5-(2-Amino-phenyl)-[1,3,4]oxadiazole-2-carboxylic acid(5-tert-butyl-2H-pyrazol-3-yl)-amide] showed a pIC50 of under 4.30.
